Data as given in ChEMBL document CHEMBL1795256, “Synthesis and biological evaluation of novel aliphatic amido-quaternary ammonium salts for anticancer chemotherapy: part I” (2011).
The source made the active and inactive calls. The rule behind the calls is not given here.

Experiments:
NCI-H23 = assay: Growth inhibition of human NCI-H23 cells by sulforhodamine B assay; assay type: functional
MDA-MB-231 = assay: Growth inhibition of human MDA-MB-231 cells by sulforhodamine B assay; assay type: functional
PC-3 = assay: Growth inhibition of human PC3 cells by sulforhodamine B assay; assay type: functional
HCT-15 = assay: Growth inhibition of human HCT15 cells by sulforhodamine B assay; assay type: functional
NUGC-3 = assay: Growth inhibition of human NUGC3 cells by sulforhodamine B assay; assay type: functional
ACHN = assay: Growth inhibition of human ACHN cells by sulforhodamine B assay; assay type: functional
[1] = biological target: Rho-related GTP-binding protein RhoB (Homo sapiens) (UniProt P62745); assay: Transactivation of RhoB expressed in human HeLa cells at 5 uM by dual renilla/firefly luciferase reporter assay; assay type: cell-based
How it was run: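 HeLa cells at 75–90% confluence were transiently cotransfected with a pGL2 firefly luciferase plasmid driven by the RhoB promoter (empty pGL2 vector as comparison) plus pRL-SV40 Renilla luciferase. Luciferase activity was measured after compound exposure in a dual-luciferase reporter read-out.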

Chain of Rho-related GTP-binding protein RhoB (Homo sapiens) (P62745 whole entry): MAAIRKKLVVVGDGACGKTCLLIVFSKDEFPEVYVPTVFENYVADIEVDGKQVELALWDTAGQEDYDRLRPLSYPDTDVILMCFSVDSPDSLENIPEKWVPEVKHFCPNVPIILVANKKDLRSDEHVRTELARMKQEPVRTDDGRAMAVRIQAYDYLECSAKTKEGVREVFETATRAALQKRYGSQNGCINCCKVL

**Q.** For `C=CC[N+]1(C)CCN(C(=O)CCCCCCCCCCCCCCCCCCCCC)CC1`, which GI50 (NCI-H23) is on record?
**A.** 3.07 µM

**Q.** What about the GI50 (MDA-MB-231) of the same molecule?
**A.** 3.16 µM

**Q.** What about the GI50 (PC-3) of the same molecule?
**A.** 0.96 µM

**Q.** And the GI50 (HCT-15)?
**A.** 2.13 µM

**Q.** And the GI50 (NUGC-3)?
**A.** 1.53 µM

**Q.** And the GI50 (ACHN)?
**A.** 2.37 µM

**Q.** Which results are given for `CCCCCCCCCC(=O)N1CC[N+](C)(C)CC1`?
**A.** GI50 (NCI-H23): inactive; GI50 (MDA-MB-231): inactive; GI50 (PC-3): inactive; Activity [1]: inactive; GI50 (HCT-15): inactive; GI50 (NUGC-3): inactive; GI50 (ACHN): inactive

**Q.** How did the GI50 (NCI-H23) turn out when `CCCCCCCCCCCCCCCCCCCCCCCC(=O)N1CC[N+](C)(C)CC1` was run?
**A.** inactive

**Q.** What about the GI50 (MDA-MB-231) of the same molecule?
**A.** inactive

**Q.** What about the GI50 (PC-3) of the same molecule?
**A.** 4.79 µM

**Q.** What about the Activity [1] of the same molecule?
**A.** inactive

**Q.** What about the GI50 (HCT-15) of the same molecule?
**A.** inactive

**Q.** And the GI50 (NUGC-3)?
**A.** inactive

**Q.** And the GI50 (ACHN)?
**A.** inactive

**Q.** What does the source list for `CCCCCCCCCCCCCCCCCCOP(=O)([O-])OC1CC[N+](C)(C)CC1` [PERIFOSINE]?
**A.** GI50 (NCI-H23): 4.21 µM; GI50 (MDA-MB-231): 2.86 µM; GI50 (PC-3): 0.44 µM; GI50 (HCT-15): 1.25 µM; GI50 (NUGC-3): 0.54 µM; GI50 (ACHN): 4.56 µM

**Q.** How did the GI50 (NCI-H23) turn out when `CCCCCCCCCCCCCCCCCCCCCC(=O)N1CC[N+](C)(Cc2ccccc2)CC1` was run?
**A.** 2.95 µM

**Q.** And the GI50 (MDA-MB-231)?
**A.** 1.98 µM

**Q.** What about the GI50 (PC-3) of the same molecule?
**A.** 1.24 µM

**Q.** And the GI50 (HCT-15)?
**A.** 2.53 µM

**Q.** And the GI50 (NUGC-3)?
**A.** 1.9 µM

**Q.** And the GI50 (ACHN)?
**A.** 4.74 µM

**Q.** `C=CC[N+]1(CC)CCN(C(=O)CCCCCCCCCCCCCCC)CC1` was tested. Which GI50 (NCI-H23) did it give?
**A.** 0.88 µM

**Q.** And the GI50 (MDA-MB-231)?
**A.** 0.68 µM

**Q.** And the GI50 (PC-3)?
**A.** 0.37 µM

**Q.** What about the Activity [1] of the same molecule?
**A.** Active

**Q.** What about the GI50 (HCT-15) of the same molecule?
**A.** 1.33 µM

**Q.** What about the GI50 (NUGC-3) of the same molecule?
**A.** 0.27 µM

**Q.** What about the GI50 (ACHN) of the same molecule?
**A.** 0.5 µM

**Q.** Which results are given for `C=CC[N+]1(C)CCN(C(=O)CCCCCCCCCCCCCCC)CC1`?
**A.** GI50 (NCI-H23): inactive; GI50 (MDA-MB-231): inactive; GI50 (PC-3): inactive; Activity [1]: Active; GI50 (HCT-15): inactive; GI50 (NUGC-3): inactive; GI50 (ACHN): inactive

**Q.** For `CCCCCCCCCCCCCCCCCCCC(=O)N1CC[N+](C)(C)CC1`, which GI50 (NCI-H23) is on record?
**A.** 1.74 µM

**Q.** And the GI50 (MDA-MB-231)?
**A.** 1.63 µM

**Q.** And the GI50 (PC-3)?
**A.** 0.31 µM

**Q.** What about the Activity [1] of the same molecule?
**A.** Active

**Q.** What about the GI50 (HCT-15) of the same molecule?
**A.** 0.54 µM

**Q.** And the GI50 (NUGC-3)?
**A.** 0.42 µM

**Q.** And the GI50 (ACHN)?
**A.** 1.39 µM

**Q.** How did the GI50 (NCI-H23) turn out when `CCCCCCCCCCCCCCCC(=O)N1CC[N+](C)(C)CC1` was run?
**A.** 2.34 µM

**Q.** And the GI50 (MDA-MB-231)?
**A.** 1.44 µM

**Q.** And the GI50 (PC-3)?
**A.** 0.48 µM

**Q.** And the Activity [1]?
**A.** Active

**Q.** What about the GI50 (HCT-15) of the same molecule?
**A.** 0.58 µM

**Q.** And the GI50 (NUGC-3)?
**A.** 0.29 µM

**Q.** And the GI50 (ACHN)?
**A.** 1.04 µM

**Q.** With `CCCCCCCCCCCCCC(=O)N1CC[N+](C)(C)CC1` as the molecule, how does the GI50 (NCI-H23) read?
**A.** 1.58 µM

**Q.** And the GI50 (MDA-MB-231)?
**A.** 0.89 µM

**Q.** What about the GI50 (PC-3) of the same molecule?
**A.** 0.29 µM

**Q.** What about the Activity [1] of the same molecule?
**A.** Active

**Q.** And the GI50 (HCT-15)?
**A.** 0.85 µM

**Q.** And the GI50 (NUGC-3)?
**A.** 0.56 µM

**Q.** And the GI50 (ACHN)?
**A.** 1.01 µM

**Q.** Which results are given for `C=CC[N+]1(CC)CCN(C(=O)CCCCCCCCCCCCCCCCCCCCC)CC1`?
**A.** GI50 (NCI-H23): 3.94 µM; GI50 (MDA-MB-231): 2.53 µM; GI50 (PC-3): 1.47 µM; Activity [1]: Active; GI50 (HCT-15): 2.78 µM; GI50 (NUGC-3): 1.54 µM; GI50 (ACHN): 3.38 µM

**Q.** For `CCCCCCCCCCCCCCCCCCCCCC(=O)N1CC[N+](C)(C)CC1`, which GI50 (NCI-H23) is on record?
**A.** 3 µM

**Q.** And the GI50 (MDA-MB-231)?
**A.** 3.51 µM

**Q.** What about the GI50 (PC-3) of the same molecule?
**A.** 0.99 µM

**Q.** And the Activity [1]?
**A.** inactive

**Q.** And the GI50 (HCT-15)?
**A.** 2.41 µM

**Q.** What about the GI50 (NUGC-3) of the same molecule?
**A.** 1.15 µM

**Q.** What about the GI50 (ACHN) of the same molecule?
**A.** 2.39 µM

**Q.** With `CCCCCCCCCCCCCCCC(=O)N1CC[N+](CC)(Cc2ccccc2)CC1` as the molecule, how does the GI50 (NCI-H23) read?
**A.** 1.76 µM

**Q.** What about the GI50 (MDA-MB-231) of the same molecule?
**A.** 1.16 µM

**Q.** What about the GI50 (PC-3) of the same molecule?
**A.** 0.55 µM

**Q.** And the GI50 (HCT-15)?
**A.** inactive

**Q.** What about the GI50 (NUGC-3) of the same molecule?
**A.** 0.46 µM

**Q.** And the GI50 (ACHN)?
**A.** 0.92 µM

**Q.** Which results are given for `CCCCCCCCCCCCCCCCCC(=O)N1CC[N+](C)(C)CC1`?
**A.** GI50 (NCI-H23): 2.7 µM; GI50 (MDA-MB-231): 1.62 µM; GI50 (PC-3): 0.53 µM; GI50 (HCT-15): 0.81 µM; GI50 (NUGC-3): 0.56 µM; GI50 (ACHN): 2.74 µM

**Q.** How did the GI50 (NCI-H23) turn out when `CCCCCCCCCCCC(=O)N1CC[N+](C)(C)CC1` was run?
**A.** inactive

**Q.** And the GI50 (MDA-MB-231)?
**A.** 3.53 µM

**Q.** And the GI50 (PC-3)?
**A.** 0.58 µM

**Q.** And the Activity [1]?
**A.** inactive

**Q.** And the GI50 (HCT-15)?
**A.** inactive

**Q.** What about the GI50 (NUGC-3) of the same molecule?
**A.** 1.73 µM

**Q.** And the GI50 (ACHN)?
**A.** inactive

**Q.** Which GI50 (NCI-H23) does the source give for `CCCCCCCCCCCCCCCC(=O)N1CC[N+](C)(Cc2ccccc2)CC1` here?
**A.** 2.05 µM

**Q.** What about the GI50 (MDA-MB-231) of the same molecule?
**A.** 1.45 µM

**Q.** And the GI50 (PC-3)?
**A.** 0.51 µM

**Q.** And the GI50 (HCT-15)?
**A.** 5.06 µM

**Q.** And the GI50 (NUGC-3)?
**A.** 1 µM

**Q.** What about the GI50 (ACHN) of the same molecule?
**A.** 1.98 µM

**Q.** For `CCCCCCCCCCCCCCCCCCCCCC(=O)N1CC[N+](C)(CC)CC1`, which GI50 (NCI-H23) is on record?
**A.** 2.6 µM

**Q.** What about the GI50 (MDA-MB-231) of the same molecule?
**A.** 2.01 µM

**Q.** And the GI50 (PC-3)?
**A.** 0.85 µM

**Q.** And the GI50 (HCT-15)?
**A.** 1.69 µM

**Q.** What about the GI50 (NUGC-3) of the same molecule?
**A.** 1.22 µM

**Q.** And the GI50 (ACHN)?
**A.** 1.9 µM

**Q.** Which GI50 (NCI-H23) does the source give for `CCCCCCCCCCCCCCCC(=O)N1CC[N+](C)(CC)CC1` here?
**A.** 3.65 µM

**Q.** And the GI50 (MDA-MB-231)?
**A.** 2.05 µM

**Q.** What about the GI50 (PC-3) of the same molecule?
**A.** 0.8 µM

**Q.** And the GI50 (HCT-15)?
**A.** 1.8 µM

**Q.** And the GI50 (NUGC-3)?
**A.** 0.58 µM

**Q.** What about the GI50 (ACHN) of the same molecule?
**A.** 1.89 µM
